{"source": "ChEMBL document CHEMBL1687719", "about": "“Absence of CD4+ T lymphocytes, CD8+ T lymphocytes, or B lymphocytes has different effects on the efficacy of posaconazole and benznidazole in treatment of experimental acute Trypanosoma cruzi infection” (2009)", "key": {"[1]": {"tested_on": "Trypanosoma cruzi", "experiment": "Antitrypanosomal activity against Trypanosoma cruzi Y infected in CD4+ T-lymphocyte knockout C57BL/6 mouse assessed as increase in survival of mouse at 20 mg/kg/day, po administered twice daily for 20 consecutive days measured 60 days post infection", "type": "functional", "conditions": "1440 h", "outline": "(§1)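 Mice were infected ip with 5,000 Y-strain blood trypomastigotes. Oral treatment began at 4 dpi at 20 mg/kg/day, split into two daily doses, suspended in 2% methylcellulose with 0.5% Tween 80, for 20 days. Survival was recorded to 60 dpi, giving rate and mean survival time. Untreated and vehicle-treated infected controls were included. Chi-square/Bonferroni comparison.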"}, "[2]": {"tested_on": "Trypanosoma cruzi", "experiment": "Antitrypanosomal activity against Trypanosoma cruzi Y infected in CD4+ T-lymphocyte knockout C57BL/6 mouse assessed as reactivation of parasite in mouse at 100 mg/kg/day, po administered once daily for 20 consecutive days measured 60 days post infection", "type": "functional, organism-based", "outline": "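Ip infection was 5,000 Y-strain blood trypomastigotes. Oral dosing at 100 mg/kg/day, once daily in gum arabic water, ran from 4 dpi for 20 days. Parasitemia was read by microscopy of fresh tail blood, daily from 4–16 dpi, then every other day to 60 dpi. Reactivation was scored as patent parasitemia returning after treatment ended.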"}, "[3]": {"tested_on": "Trypanosoma cruzi", "experiment": "Antitrypanosomal activity against Trypanosoma cruzi Y infected in CD4+ T-lymphocyte knockout C57BL/6 mouse assessed as cure rate in mouse at 20 mg/kg/day, po administered twice daily for 20 consecutive days measured 60 days post infection", "type": "functional", "outline": "(§2)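 Wild-type or knockout mice got 5,000 Y-strain blood trypomastigotes ip. Oral dosing ran from 4 dpi for 20 days: 20 mg/kg/day in two doses, in 2% methylcellulose plus 0.5% Tween 80. Cure meant no parasitemia on fresh tail blood up to 60 dpi and a negative hemoculture: 0.5 ml orbital blood in LIT medium, 28°C, 30–60 days, checked by microscopy. Rates compared by chi-square/Bonferroni.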"}, "[4]": {"tested_on": "Trypanosoma cruzi", "experiment": "Antitrypanosomal activity against Trypanosoma cruzi Y infected in CD4+ T-lymphocyte knockout C57BL/6 mouse assessed as reactivation of parasite in mouse at 20 mg/kg/day, po administered twice daily for 20 consecutive days measured 7 days post infection", "type": "functional, organism-based", "outline": "(§3)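 Ip infection was 5,000 Y-strain blood trypomastigotes. From 4 dpi mice got 20 mg/kg/day orally in two daily doses (2% methylcellulose/0.5% Tween 80) for 20 days. Fresh tail blood was examined microscopically, daily from 4–16 dpi and every other day to 60 dpi. Reactivation was scored as return of patent parasitemia after treatment. Parasitemia curves were compared by Mann-Whitney.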"}, "[5]": {"tested_on": "Trypanosoma cruzi", "experiment": "Antitrypanosomal activity against Trypanosoma cruzi Y infected in C57BL/6 mouse assessed as mean survival time at 20 mg/kg/day, po administered twice daily for 20 consecutive days measured 60 days post infection", "type": "functional", "outline": "as §1"}, "[6]": {"tested_on": "Trypanosoma cruzi", "experiment": "Antitrypanosomal activity against Trypanosoma cruzi Y infected in CD4+ T-lymphocyte knockout C57BL/6 mouse assessed as reactivation of parasite in mouse at 20 mg/kg/day, po administered twice daily for 20 consecutive days measured 60 days post infection", "type": "functional, organism-based", "outline": "as §3"}, "[7]": {"tested_on": "Trypanosoma cruzi", "experiment": "Antitrypanosomal activity against Trypanosoma cruzi Y infected in CD8+ T-lymphocyte knockout C57BL/6 mouse assessed as cure rate in mouse at 20 mg/kg/day, po administered twice daily for 20 consecutive days measured 60 days post infection", "type": "functional", "outline": "as §2"}, "[8]": {"tested_on": "Trypanosoma cruzi", "experiment": "Antitrypanosomal activity against Trypanosoma cruzi Y infected in B-lymphocyte knockout C57BL/6 mouse assessed as increase in survival of mouse at 20 mg/kg/day, po administered twice daily for 20 consecutive days measured 60 days post infection", "type": "functional", "conditions": "1440 h", "outline": "as §1"}, "[9]": {"tested_on": "Trypanosoma cruzi", "experiment": "Antitrypanosomal activity against Trypanosoma cruzi Y infected in B-lymphocyte knockout C57BL/6 mouse assessed as mean survival time at 20 mg/kg/day, po administered twice daily for 20 consecutive days measured 60 days post infection", "type": "functional", "outline": "as §1"}, "[10]": {"tested_on": "Trypanosoma cruzi", "experiment": "Antitrypanosomal activity against Trypanosoma cruzi Y infected in B-lymphocyte knockout C57BL/6 mouse assessed as cure rate in mouse at 20 mg/kg/day, po administered twice daily for 20 consecutive days measured 60 days post infection", "type": "functional", "outline": "as §2"}, "[11]": {"tested_on": "Trypanosoma cruzi", "experiment": "Antitrypanosomal activity against Trypanosoma cruzi Y infected in CD8+ T-lymphocyte knockout C57BL/6 mouse assessed as mean survival time at 20 mg/kg/day, po administered twice daily for 20 consecutive days measured 60 days post infection", "type": "functional", "outline": "as §1"}, "[12]": {"tested_on": "Trypanosoma cruzi", "experiment": "Antitrypanosomal activity against Trypanosoma cruzi Y infected in CD8+ T-lymphocyte knockout C57BL/6 mouse assessed as increase in survival of mouse at 20 mg/kg/day, po administered twice daily for 20 consecutive days measured 60 days post infection", "type": "functional", "conditions": "1440 h", "outline": "as §1"}, "[13]": {"tested_on": "Trypanosoma cruzi", "experiment": "Antitrypanosomal activity against Trypanosoma cruzi Y infected in CD8+ T-lymphocyte knockout C57BL/6 mouse assessed as occurrence of low level of circulating parasites at 20 mg/kg/day, po administered twice daily for 20 consecutive days measured 25 days post infection", "type": "functional, organism-based", "outline": "as §3"}, "[14]": {"tested_on": "Trypanosoma cruzi", "experiment": "Antitrypanosomal activity against Trypanosoma cruzi Y infected in CD8+ T-lymphocyte knockout C57BL/6 mouse assessed as number of mouse with reactivated parasite at 20 mg/kg/day, po administered twice daily for 20 consecutive days measured 60 days post infection", "type": "functional", "outline": "as §3"}, "[15]": {"tested_on": "Trypanosoma cruzi", "experiment": "Antitrypanosomal activity against Trypanosoma cruzi Y infected in CD8+ T-lymphocyte knockout C57BL/6 mouse assessed as occurrence of subpatent level of parasitemia at 20 mg/kg/day, po administered twice daily for 20 consecutive days measured 60 days post infection", "type": "functional, organism-based", "outline": "as §3"}, "[16]": {"tested_on": "Trypanosoma cruzi", "experiment": "Antitrypanosomal activity against Trypanosoma cruzi Y infected in CD4+ T-lymphocyte knockout C57BL/6 mouse assessed as mean survival time at 20 mg/kg/day, po administered twice daily for 20 consecutive days measured 60 days post infection", "type": "functional", "outline": "as §1"}, "[17]": {"tested_on": "Trypanosoma cruzi", "experiment": "Antitrypanosomal activity against Trypanosoma cruzi Y infected in B-lymphocyte knockout C57BL/6 mouse assessed as number of mouse with reactivation of infection at 20 mg/kg/day, […] for 20 consecutive days measured 22 days post infection", "type": "functional, organism-based"}, "[18]": {"tested_on": "Trypanosoma cruzi", "experiment": "Antitrypanosomal activity against Trypanosoma cruzi Y infected in C57BL/6 mouse assessed as cure rate in mouse at 20 mg/kg/day, po administered twice daily for 20 consecutive days measured 60 days post infection", "type": "functional", "outline": "as §2"}, "[19]": {"tested_on": "Trypanosoma cruzi", "experiment": "Antitrypanosomal activity against Trypanosoma cruzi Y infected in C57BL/6 mouse assessed as increase in survival of mouse at 20 mg/kg/day, po administered twice daily for 20 consecutive days measured 60 days post infection", "type": "functional", "conditions": "1440 h", "outline": "as §1"}}, "note": "The source made the active and inactive calls. The rule behind the calls is not given here.", "data": [{"smiles": "CC[C@@H]([C@H](C)O)n1ncn(-c2ccc(N3CCN(c4ccc(OC[C@@H]5CO[C@@](Cn6cncn6)(c6ccc(F)cc6F)C5)cc4)CC3)cc2)c1=O", "note": "[POSACONAZOLE]", "values": [{"measurement": "survival at 20 mg/kg/day", "setting": "[1]", "value": 6, "unit": "%"}, {"measurement": "Activity", "setting": "[2]", "value": "inactive"}, {"measurement": "Activity", "setting": "[3]", "value": 0, "unit": "%"}, {"measurement": "Activity", "setting": "[4]", "value": "inactive"}, {"measurement": "MST", "setting": "[5]", "value": ">60", "unit": "days"}, {"measurement": "Activity", "setting": "[6]", "value": "inactive"}, {"measurement": "Activity", "setting": "[7]", "value": 31, "unit": "%"}, {"measurement": "survival at 20 mg/kg/day", "setting": "[8]", "value": 100, "unit": "%"}, {"measurement": "MST", "setting": "[9]", "value": ">60", "unit": "days"}, {"measurement": "Activity", "setting": "[10]", "value": 71, "unit": "%"}, {"measurement": "MST", "setting": "[11]", "value": 59.6, "unit": "days"}, {"measurement": "survival at 20 mg/kg/day", "setting": "[12]", "value": 81, "unit": "%"}, {"measurement": "Activity", "setting": "[13]", "value": "Active"}, {"measurement": "Activity", "setting": "[14]", "value": 13, "unit": "%"}, {"measurement": "Activity", "setting": "[15]", "value": "Active"}, {"measurement": "MST", "setting": "[16]", "value": 50.5, "unit": "days"}, {"measurement": "Activity", "setting": "[17]", "value": "Active"}, {"measurement": "Activity", "setting": "[18]", "value": 89, "unit": "%"}, {"measurement": "survival at 20 mg/kg/day", "setting": "[19]", "value": 100, "unit": "%"}]}]}
